GalR3 antagonist – GalR3 antagonists in HEK293 cells, primary screen, cell-based, fluorescence readout | Galanin receptor type 3 (Homo sapiens), O60755 | HEK293 GalR3-CNG cAMP membrane potential fluorescence; galR3 body fused to GalR1 C-terminus | inhibition, % at 3 µM | 360,000 compounds, 0.44% hits;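 active means inhibition above the screen-wide average plus 3 SD, cut at about 13% in these data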;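 further: forskolin and galanin both at EC90 stimulate the cells; cAMP rise reported by CNG channel membrane potential dye signal; 0% = forskolin plus galanin with DMSO and 100% = forskolin alone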
Target sequence (O60755 1-299 limits assumed): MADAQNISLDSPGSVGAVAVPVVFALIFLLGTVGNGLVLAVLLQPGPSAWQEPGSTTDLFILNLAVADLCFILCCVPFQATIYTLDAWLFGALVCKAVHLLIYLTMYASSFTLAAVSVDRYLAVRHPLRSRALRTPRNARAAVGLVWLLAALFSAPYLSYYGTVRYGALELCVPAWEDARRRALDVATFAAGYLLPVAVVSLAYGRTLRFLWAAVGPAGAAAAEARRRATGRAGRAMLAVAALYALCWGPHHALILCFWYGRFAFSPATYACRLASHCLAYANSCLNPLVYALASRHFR
TAAR1 antag – human TAAR1 antagonists, primary screen, Fluo-8 calcium fluorescence, CHO RD-HGA16 cells; Trace amine-associated receptor 1 (Homo sapiens), Q96RJ0; antagonist; inhibition, % at 3 µM; 360,000 compounds, 1.5% hits;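 active means inhibition above a per-plate cutoff, the mean inhibition of test compounds on that plate plus 3 SD, cut at about 49% in these data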;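 further: 0% = DMSO plus EC80 beta-PEA response and 100% = DMSO alone without agonist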
Target sequence (Q96RJ0 whole entry, looked up): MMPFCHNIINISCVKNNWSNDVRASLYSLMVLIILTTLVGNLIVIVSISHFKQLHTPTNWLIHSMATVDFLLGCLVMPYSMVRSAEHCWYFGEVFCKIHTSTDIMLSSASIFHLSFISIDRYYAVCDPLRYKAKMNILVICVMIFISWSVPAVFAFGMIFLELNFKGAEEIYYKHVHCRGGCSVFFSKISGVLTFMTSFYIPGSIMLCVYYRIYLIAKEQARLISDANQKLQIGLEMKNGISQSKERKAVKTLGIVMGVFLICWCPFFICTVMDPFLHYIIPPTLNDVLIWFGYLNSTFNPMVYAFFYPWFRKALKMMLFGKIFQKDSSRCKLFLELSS
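Test system – hTAAR1-expressing CHO RD-HGA16 cells, Gα16-coupled · Also added – β-PEA at EC80 concentration, post-compound challenge · Compound – 3 µM, single point · Incubation – dye loading 75 min at 37 °C, then 30 min room temperature · Measured by – Fluo-8 intracellular calcium dye fluorescence, real-time kinetic reads · Benchmarks – vehicle and agonist controls · Replicates – singlicate, one well per test compound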
CHO parental Ca – ATP-evoked calcium signal inhibitors, parental CHO, primary screen, counter-screen for OX1R antagonist project, cell-based, fluorescence, Fluo-8 calcium dye | parental CHO-K1, ATP-induced calcium, Fluo-8 fluorescence | inhibition, % at 5.6 µM | 330,000 compounds, 0.63% hits | AID 463079, 2010;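 active means inhibition above that plate's mean sample inhibition plus 3 SD, cut at about 26% in these data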;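 further: 0% = ATP-challenged DMSO wells and 100% = DMSO wells without ATP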
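Material – parental CHO cells · Reagent – ATP stimulus · Compound – single nominal dose of 5.6 µM per compound · Detection – Fluo-8 fluorescence · Read-out basis – percent inhibition of calcium signal · Controls – ATP-challenged DMSO wells low, unchallenged DMSO wells high · Repeats – no replicates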
OX1R antag-1 – antagonists of human orexin 1 receptor (OX1R) | inhibition, % at 6.6 µM | OX1R-expressing cells, FRET antagonist read-out | AID 485270, 2010 | 330,000 compounds, 1.8% hits; in the data active means inhibition mostly above about 38%, no sharp cut-off; inactive means mostly below about 40%;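 further: 0% = agonist challenge alone and 100% = reference antagonist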
OX1R antag-2 – OX1R (HCRTR1) antagonists, primary screen, fluorescence, CHO/OX1R cells, Fluo-8 calcium, orexin A | AID 434989, 2010 | Fluo-8 calcium fluorescence | 330,000 compounds, 0.43% hits | inhibition, % at 5 µM | Orexin/Hypocretin receptor type 1 (Homo sapiens), O43613;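 active means inhibition above its plate's threshold, mean inhibition of all tested compounds on the plate plus 3 SD, cut at about 37% in these data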;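 further: 0% = orexin A challenge wells and 100% = SB-334867-A antagonist wells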
TAAR1 ag – human TAAR1 agonists, primary screen, Fluo-8 calcium fluorescence, CHO RD-HGA16 cells; Trace amine-associated receptor 1 (Homo sapiens), Q96RJ0; vehicle wells 0%, saturating PEA agonist 100%; activation, % at 3 µM; 360,000 compounds, 0.99% hits; AID 624467, 2012;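 active means activation above the mean activation of all test compounds in the run plus 3 SD, cut at about 38% in these data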
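Assay system – CHO-derived RD-HGA16 cells with stable Gα16 and human TAAR1 · Compound dosing – one-point dosing at 3 µM (nominal) · Incubation – 17-24 h seeding, 75 min 37 °C dye, 30 min RT · Measured by – kinetic Fluo-8 calcium fluorescence · Control set – DMSO vehicle as 0%, PEA at EC100 as 100% · Repeats – single well for each compound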
OX1R HTRF confirm – OX1R (HCRTR1) antagonists, confirmation, cell-based, HTRF. AID 492964, 2010. inhibition, % at 6.6 µM. OX1R-expressing cells, HTRF antagonist assay. shares compounds with OX1R antag-1. 1,800 compounds, 49% hits; in the data active means inhibition above about 55%;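 further: CHO cells expressing OX1R stimulated with orexin A at about EC80; 0% = agonist challenge alone and 100% = reference antagonist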
CHO-K1 HTRF – signal inhibition in parental CHO-K1 cells, counter-screen for OX1R antagonist project, cell-based, HTRF; inhibition, % at 6.6 µM; shares compounds with OX1R antag-1; 1,800 compounds, 48% hits; HTRF counterscreen; in the data active means inhibition above about 17%;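 further: 0% = agonist challenge with vehicle and 100% = vehicle alone without agonist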
TAAR1 nonsel count – nonselective antagonists in TAAR1 counter-screen cells, counter-screen for hTAAR1 antagonist project, cell-based, fluorescence, calcium | 2,400 compounds, 77% hits | counterscreen cell line, antagonist mode | inhibition, % at 3 µM | shares compounds with TAAR1 antag; in the data active means inhibition above about 22%;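 further: CHO-Ga16 host cells stimulated with ATP at an EC80 level; 0% = agonist EC80 plus vehicle and 100% = vehicle without agonist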
TAAR1 antag conf – human TAAR1 antagonists, retest of hits, confirmation, cell-based, fluorescence; shares compounds with TAAR1 antag; TAAR1-expressing cells, fluorescence antagonist read-out; inhibition, % at 3 µM; 2,400 compounds, 40% hits; in the data active means inhibition above about 49%;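 further: CHO-Ga16 host cells challenged with agonist PEA near its EC80; 0% = agonist at EC80 plus vehicle and 100% = vehicle with no agonist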
Ga16 ag counter – calcium activation in Ga16-expressing cells, counter-screen for TAAR1 antagonist project, cell-based, fluorescence; shares compounds with TAAR1 antag; 2,400 compounds, 18% hits; activation, % at 3 µM; agonist counterscreen; AID 651953, 2012; in the data active means activation above about 12%;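 further: 0% = vehicle wells and 100% = saturating stimulus response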
TAAR1 ag counter – TAAR1 activation by candidate antagonists – cell-based, fluorescence, counter-screen for TAAR1 antagonist project; shares compounds with TAAR1 antag; hTAAR1 cell line, agonist mode; activation, % at 3 µM; 2,400 compounds, 2% hits; in the data active means activation above about 37%;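 further: CHO cells stably expressing TAAR1 with calcium dye readout; 0% = DMSO vehicle and 100% = full agonist response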
GalR3 antag conf – GalR3 antagonist hit confirmation, cell-based, fluorescence, triplicate; inhibition, % at 3 µM; shares compounds with GalR3 antagonist; HEK293 GalR3 CNG cAMP biosensor, membrane potential fluorescence; galR3 fused to GalR1 carboxy tail; challenged with forskolin and galanin at EC90; 1,600 compounds, 59% hits; AID 652245, 2013;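 active means inhibition above the primary screen's cutoff, the mean inhibition of all screened compounds plus 3 SD, cut at about 13% in these data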;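 further: 0% = forskolin plus galanin and 100% = forskolin alone with DMSO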
HEK-CNG parental – nonspecific cAMP agonists in parental HEK-CNG cells, counter-screen for GalR3 antagonist project, cell-based, fluorescence, high throughput. shares compounds with GalR3 antagonist. activation, % at 3 µM. 1,600 compounds, 10% hits. HEK293-CNG parental cells, cAMP membrane potential fluorescence; normalised: DMSO wells 0%, forskolin wells 100%. AID 652268, 2013; in the data active means activation above about 1.3%
* hit, by the source's call; . = not tested or not shown. Compounds with a hit are over-represented: about 4.3% of the library has one in this group of screens.

SMILES	GalR3 antagonist	TAAR1 antag	CHO parental Ca	OX1R antag-1	OX1R antag-2	TAAR1 ag	TAAR1 nonsel count	TAAR1 antag conf	Ga16 ag counter	TAAR1 ag counter	others
COc1ccc(OC)c(NS(=O)(=O)c2ccc(Cl)nc2)c1	-11	8	-10	10	-26	0	.	.	.	.
c1ccc2c(N3CCCCCC3)nc(-c3ccncc3)nc2c1	-1	3	-50	88*	-20	2	.	.	.	.	OX1R HTRF confirm=41;CHO-K1 HTRF=8
Cc1[nH]nc2c1C(c1ccccc1)N(c1ccccc1)C2=O (stereo not drawn)	-7	-12	.	.	.	0	.	.	.	.
COc1ccc(CCNC(=O)CNC(=O)c2nn(-c3ccc(OC)c(OC)c3)c(=O)c3ccccc23)cc1OC	-1	53*	-17	32	-29	17	33*	51*	12*	9
Cc1c(C(=O)NN)nn(-c2ccc(Cl)cc2)c(=O)c1C#N	1	-8	-4	32	-4	0	.	.	.	.
Cc1ccc(Cl)cc1NS(=O)(=O)c1ccc2oc(=O)ccc2c1	-9	11	-3	13	-12	4	.	.	.	.
COc1ccc(/C=C2/SC(=O)N(NS(=O)(=O)c3ccccc3)C2=S)cc1OC	-6	63*	-17	43*	-5	14	29*	42	6	3
Cc1cc(NC(=O)c2ccc(COc3ccc(Cl)c(C)c3)o2)no1	2	-4	-3	5	-16	2	.	.	.	.
O=C(NCCCn1ccnc1)c1ccc(Cl)cc1[N+](=O)[O-]	-4	-2	-10	32	-12	2	.	.	.	.
Cc1noc(C)c1C(=O)Nc1nc2ccc(Cl)cc2s1	-3	-37	4	18	-15	1	.	.	.	.
COc1ccc(/C=C2\OC(=O)c3c(OC)cccc32)cc1OC	62*	-2	-17	78*	-17	3	.	.	.	.	OX1R HTRF confirm=66*;CHO-K1 HTRF=3;GalR3 antag conf=20*;HEK-CNG parental=0
CCOc1ccc(-c2cc(C(=O)NCc3ccc(C(F)(F)F)cc3)[nH]n2)c(C)c1	-3	37	.	.	.	3	.	.	.	.
O=C(OCc1nc2ccsc2c(=O)[nH]1)c1ccccc1	-1	9	-7	14	-6	4	.	.	.	.
C#CCOCCOCCOCCNc1nc(N2CCN(C(=O)CCCCCCCCCCNC(=O)[C@@H](CCC(=O)O)n3cc(CCCCCN)nn3)CC2)nc(N2CCN(C(=O)CCCCCCCCCCNC(=O)[C@H](CCCCN)n3cc(C[C@@H](C)CC)nn3)CC2)n1	.	.	-1	-14	-17	.	.	.	.	.
O=C(NCc1cccc(C(F)(F)F)c1)c1ccc2sc([C@@H]3O[C@H](CO)[C@@H](O)[C@H]3O)nc2c1	-2	-5	.	.	.	3	.	.	.	.
CN(c1ccc(OCC(=O)OCC(=O)c2c(N)n(C)c(=O)n(C)c2=O)cc1)S(=O)(=O)c1ccc2ccccc2c1	6	77*	-3	24	-8	15	35*	56*	9	10
Cc1ccc(S(=O)(=O)CC(=O)Nc2ncc([N+](=O)[O-])s2)cc1	-8	5	-4	57	-4	15	.	.	.	.
CC(=O)Nc1ccc(OCCC[n+]2ccccc2)cc1	-3	-24	-7	10	-7	12	.	.	.	.
CC(=O)c1c(COC(=O)c2cccc(C)c2)nc2ccccc2[n+]1[O-]	-1	50*	-19	15	-32	8	28*	38	8	7
O=C1c2cc([N+](=O)[O-])cc3cc([N+](=O)[O-])cc(c23)C(=O)N1c1ccccn1	.	-25	-7	82*	-25	0	.	.	.	.	OX1R HTRF confirm=73*;CHO-K1 HTRF=114*;GalR3 antag conf=-2;HEK-CNG parental=1
COc1cccc(C2C(C(=O)OC(C)C)=C(C)N=c3s/c(=C\c4ccc(C(=O)O)cc4)c(=O)n32)c1 (stereo not drawn)	4	60*	-4	17	-8	36	34*	53*	17*	21
CC(C)(C)N(Cc1ccccc1)C(=O)c1cc2ccccc2o1	-10	6	-25	28	18	4	.	.	.	.
CN(CC(=O)Nc1cccc(F)c1)C(=O)c1cn(-c2ccccc2)nc1-c1cccs1	0	65*	-8	21	-3	8	32*	40	7	6
COc1ccc(C2=NS(=O)(=O)N(C)C(C(=O)N(C)Cc3ccccc3)=C2)cc1OC	15*	52*	-3	8	-17	7	23*	34	8	6	GalR3 antag conf=22*;HEK-CNG parental=-1
Cc1nonc1OCCNCCNc1ccc([N+](=O)[O-])cc1Cl	-2	20	-5	34	-19	1	.	.	.	.

Source: PubChem BioAssay
